Measurements reported in ChEMBL document CHEMBL1148612, “Rapid synthesis of triazole-modified resveratrol analogues via click chemistry” (J Med Chem, 2006).

The molecules below were run on SH-SY5Y (assay: Cytotoxicity against neuroblastoma SHSY5Y cell line by MTT assay at 100 uM). Details: not given.
Assay type: functional, Homo sapiens
Outline: (§1)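 Cells were exposed to compound at 100 µM for 48 h. Values are % viability relative to untreated control cells, given as mean ± SEM of four determinations.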

Structure (SMILES)	Activity [%]
COc1ccc(-n2cc(-c3cc(OC)cc(OC)c3)nn2)cc1	78.6
COc1ccc(-c2cn(-c3cc(O)cc(O)c3)nn2)cc1	62.2
Oc1ccc(/C=C/c2cc(O)cc(O)c2)cc1 [RESVERATROL]	33.5
COc1ccc(-c2cn(-c3cc(OC)cc(OC)c3)nn2)cc1	85.9
Oc1ccc(-n2cc(-c3cc(O)cc(O)c3)nn2)cc1	86.6
Oc1ccc(-c2cn(-c3cc(O)cc(O)c3)nn2)cc1	93.4

These molecules were tested on RBL-2H3 (assay: Cytotoxicity against basophilic leukemia RBL 2H3 cell line by MTT assay at 100 uM). Details: not given.
Assay type: functional, Rattus norvegicus
Outline: as §1

Structure (SMILES)	Activity [%]
COc1ccc(-n2cc(-c3cc(OC)cc(OC)c3)nn2)cc1	116
COc1ccc(-c2cn(-c3cc(O)cc(O)c3)nn2)cc1	99.6
Oc1ccc(/C=C/c2cc(O)cc(O)c2)cc1 [RESVERATROL]	52.1
COc1ccc(-c2cn(-c3cc(OC)cc(OC)c3)nn2)cc1	113
Oc1ccc(-n2cc(-c3cc(O)cc(O)c3)nn2)cc1	114
Oc1ccc(-c2cn(-c3cc(O)cc(O)c3)nn2)cc1	110

Each molecule was assayed on MDA-MB-231 (assay: Cytotoxicity against breast cancer MDA-MB-231 cell line by MTT assay). Details: Homo sapiens.
Assay type: functional, cell-based
Outline: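 MDA-MB-231 cells were screened by MTT in an automated format across decreasing compound concentrations. Viability was expressed as % of untreated control, with 70% of control as the arbitrary cutoff for reduced viability at 10 µM. IC50 values are approximate and were assigned to concentration ranges.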

Structure (SMILES)	IC50 [µM]
COc1cc(OC)cc(-c2cn(-c3ccc(OC)c(OC)c3)nn2)c1	10
COc1cc(OC)cc(-c2cn(-c3ccc(OC)cc3OC)nn2)c1	> 10
COc1cc(OC)cc(-n2cc(-c3cc(OC)c(OC)c(OC)c3)nn2)c1	> 1
COc1ccc(-c2cn(-c3ccc(OC(F)(F)F)cc3)nn2)cc1OC	> 1
COc1ccc(-c2cn(-c3ccc(OC(F)(F)F)cc3)nn2)cc1O	> 10
COc1cc(-c2cn(-c3c(O)c(F)cc(F)c3F)nn2)ccc1O	10
COc1cc(OC)cc(-c2cn(-c3cc(OC)cc(OC)c3)nn2)c1	> 10
COc1cc(OC)cc(-c2cn(-c3ccc4c(c3)OCO4)nn2)c1	> 10
COc1ccc(-n2cc(-c3ccc(OC)c(OC)c3)nn2)cc1	> 0.1
COc1cc(-c2cn(-c3ccc(Oc4ccccc4)cc3)nn2)cc(OC)c1OC	10
COc1ccc(-c2cn(-c3ccc(OC)c(OC)c3)nn2)cc1O	> 0.1
COc1cc(OC)cc(-c2cn(-c3ccc(Oc4ccccc4)cc3)nn2)c1	> 10
COc1cc(-c2cn(-c3ccc4c(c3)OCO4)nn2)ccc1O	> 10
COc1ccc(-c2cn(-c3c(O)c(F)cc(F)c3F)nn2)cc1O	> 10
COc1ccc(-c2cn(-c3cc(OC)c(OC)c(OC)c3)nn2)cc1	> 10
COc1cc(-c2cn(-c3cc(OC)c(OC)c(OC)c3)nn2)cc(OC)c1OC	> 10
Oc1cc(O)cc(-c2cn(-c3ccc(Oc4ccccc4)cc3)nn2)c1	> 10
COc1ccc(-c2cn(-c3ccc4c(c3)OCO4)nn2)cc1	1
COc1ccc(-n2cc(-c3cc(O)cc(O)c3)nn2)cc1OC	> 10
COc1cc(OC)cc(-n2cc(-c3ccc(OC)c(OC)c3)nn2)c1	> 1
COc1cc(-c2cn(-c3ccc(OC(F)(F)F)cc3)nn2)cc(OC)c1OC	> 10
COc1ccc(-c2cn(-c3ccc4c(c3)OCO4)nn2)cc1O	> 10
Oc1cc(O)cc(-c2cn(-c3ccc(OC(F)(F)F)cc3)nn2)c1	> 10
COc1cc(OC)cc(-c2cn(-c3ccc(OC)c(O)c3)nn2)c1	> 10

Structure (SMILES)	IC50 [µM]
COc1cc(OC)cc(-n2cc(-c3ccc(N)cc3)nn2)c1	> 10
Nc1ccc(-c2cn(-c3ccc(Oc4ccccc4)cc3)nn2)cc1	> 10
COc1ccc(-c2cn(-c3cc(OC)c(OC)c(OC)c3)nn2)cc1O	> 10
COc1cc(OC)cc(-c2cn(-c3c(O)c(F)cc(F)c3F)nn2)c1	> 10
Nc1ccc(-c2cn(-c3ccc4c(c3)OCO4)nn2)cc1	> 10
COc1cc(-c2cn(-c3ccc(OC(F)(F)F)cc3)nn2)ccc1O	10
COc1cc(OC)cc(-c2cn(-c3cc(OC)c(OC)c(OC)c3)nn2)c1	> 10
COc1cc(-n2cc(-c3cc(O)cc(O)c3)nn2)cc(OC)c1OC	> 10
COc1ccc(-c2cn(-c3ccc(Oc4ccccc4)cc3)nn2)cc1OC	10
COc1cc(OC)cc(-n2cc(-c3ccc(OC)c(O)c3)nn2)c1	> 10
COc1ccc(-n2cc(-c3cc(O)cc(O)c3)nn2)cc1O	> 10
COc1ccc(-c2cn(-c3ccc(OC)c(OC)c3)nn2)cc1	> 10
COc1ccc(-n2cc(-c3ccc(N)cc3)nn2)cc1O	> 10
COc1ccc(-n2cc(-c3cc(OC)c(OC)c(OC)c3)nn2)cc1O	10
COc1ccc(-n2cc(-c3cc(OC)c(OC)c(OC)c3)nn2)c(OC)c1	> 10
COc1cc(-c2cn(-c3cc(OC)c(OC)c(OC)c3)nn2)ccc1O	> 10
COc1ccc(-c2cn(-c3ccc(OC)cc3OC)nn2)cc1	> 10
COc1ccc(-c2cn(-c3ccc(OC)c(O)c3)nn2)cc1	> 0.1
COc1ccc(-c2cn(-c3ccc(N)cc3)nn2)cc1	> 0.1
COc1ccc(-n2cc(-c3ccc(OC)c(O)c3)nn2)cc1	> 10
COc1ccc(-c2cn(-c3ccc(Oc4ccccc4)cc3)nn2)cc1	> 0.1
COc1cc(OC)cc(-c2cn(-c3ccc(OC(F)(F)F)cc3)nn2)c1	> 1
COc1ccc(-c2cn(-c3ccc4c(c3)OCO4)nn2)cc1OC	10
COc1cc(OC)cc(-n2cc(-c3ccc(O)c(OC)c3)nn2)c1	10

Structure (SMILES)	IC50 [µM]
COc1ccc(-n2cc(-c3ccc(N)cc3)nn2)c(OC)c1	> 10
COc1ccc(-c2cn(-c3ccc(Oc4ccccc4)cc3)nn2)cc1O	> 10
COc1ccc(-n2cc(-c3cc(OC)c(OC)c(OC)c3)nn2)cc1	> 10
Oc1cc(O)cc(-c2cn(-c3ccc4c(c3)OCO4)nn2)c1	> 1
COc1ccc(-c2cn(-c3ccc(OC)cc3)nn2)cc1	> 0.1
COc1cc(-c2cn(-c3ccc4c(c3)OCO4)nn2)cc(OC)c1OC	10
COc1ccc(-c2cn(-c3c(O)c(F)cc(F)c3F)nn2)cc1	> 1
COc1ccc(-c2cn(-c3ccc(N)cc3)nn2)cc1O	> 10
COc1ccc(-n2cc(-c3ccc(N)cc3)nn2)cc1OC	> 10
COc1ccc(-c2cn(-c3ccc(OC(F)(F)F)cc3)nn2)cc1	1
COc1ccc(-n2cc(-c3ccc(OC)c(OC)c3)nn2)cc1O	> 1
COc1ccc(-n2cc(-c3cc(O)cc(O)c3)nn2)c(OC)c1	10
COc1ccc(-n2cc(-c3ccc(OC)c(O)c3)nn2)c(OC)c1	> 10
COc1ccc(-n2cc(-c3cc(O)cc(O)c3)nn2)cc1	> 10
COc1ccc(-n2cc(-c3ccc(O)c(OC)c3)nn2)cc1	> 10
COc1cc(OC)cc(-n2cc(-c3cc(O)cc(O)c3)nn2)c1	> 10
COc1ccc(-c2cn(-c3ccc(OC)c(O)c3)nn2)cc1O	> 10
COc1ccc(-n2cc(-c3ccc(N)cc3)nn2)cc1	> 0.1
Nc1ccc(-c2cn(-c3c(O)c(F)cc(F)c3F)nn2)cc1	> 10
Nc1ccc(-c2cn(-c3ccc(OC(F)(F)F)cc3)nn2)cc1	> 0.01
COc1cc(-n2cc(-c3ccc(N)cc3)nn2)cc(OC)c1OC	> 10
COc1ccc(-n2cc(-c3ccc(O)c(OC)c3)nn2)cc1O	> 10

The molecules below were run on MDA-MB-231 (assay: Cytotoxicity against breast cancer MDA-MB-231 cell line by MTT assay at 100 uM). Details: not given.
Assay type: functional, Homo sapiens
Outline: as §1

Structure (SMILES)	Activity [%]
COc1ccc(-n2cc(-c3cc(OC)cc(OC)c3)nn2)cc1	93.2
COc1ccc(-c2cn(-c3cc(O)cc(O)c3)nn2)cc1	72.2
Oc1ccc(/C=C/c2cc(O)cc(O)c2)cc1 [RESVERATROL]	67.9
COc1ccc(-c2cn(-c3cc(OC)cc(OC)c3)nn2)cc1	99.3
Oc1ccc(-n2cc(-c3cc(O)cc(O)c3)nn2)cc1	95.5
Oc1ccc(-c2cn(-c3cc(O)cc(O)c3)nn2)cc1	97

These molecules were tested on FG2 (assay: Cytotoxicity against human pancreatic carcinoma FG2 cell line by MTT assay at 100 uM). Details: not given.
Assay type: functional
Outline: as §1

Structure (SMILES)	Activity [%]
COc1ccc(-n2cc(-c3cc(OC)cc(OC)c3)nn2)cc1	88.2
COc1ccc(-c2cn(-c3cc(O)cc(O)c3)nn2)cc1	83.7
Oc1ccc(/C=C/c2cc(O)cc(O)c2)cc1 [RESVERATROL]	42.2
COc1ccc(-c2cn(-c3cc(OC)cc(OC)c3)nn2)cc1	100.8
Oc1ccc(-n2cc(-c3cc(O)cc(O)c3)nn2)cc1	91.9
Oc1ccc(-c2cn(-c3cc(O)cc(O)c3)nn2)cc1	93.7
